One block for each compound: values may come before it. The source made the active and inactive calls. The rule behind the calls is not given here.
Assays:
[1] = target: Protein cereblon/Platelet-derived growth factor receptor beta (Homo sapiens) (UniProt P09619+Q96SW2); assay: PROTAC activity at CRBN/PDGFRbeta in human K562 cells assessed as PDGFRbeta degrading activity by Western blotting analysis; assay type: cell-based
[2] = target: T1, Protein cereblon/Tyrosine-protein kinase ABL1/Breakpoint cluster region protein (Homo sapiens, UniProt P00519+P11274+Q96SW2); assay: PROTAC activity at CRBN/Bcr-Abl in human K562 cells assessed as reduction in Bcr-Abl level at 30 nM by Western blotting analysis; assay type: cell-based; settings: time 0-24 hrs
Target sequence in this assay (P00519 whole entry, looked up): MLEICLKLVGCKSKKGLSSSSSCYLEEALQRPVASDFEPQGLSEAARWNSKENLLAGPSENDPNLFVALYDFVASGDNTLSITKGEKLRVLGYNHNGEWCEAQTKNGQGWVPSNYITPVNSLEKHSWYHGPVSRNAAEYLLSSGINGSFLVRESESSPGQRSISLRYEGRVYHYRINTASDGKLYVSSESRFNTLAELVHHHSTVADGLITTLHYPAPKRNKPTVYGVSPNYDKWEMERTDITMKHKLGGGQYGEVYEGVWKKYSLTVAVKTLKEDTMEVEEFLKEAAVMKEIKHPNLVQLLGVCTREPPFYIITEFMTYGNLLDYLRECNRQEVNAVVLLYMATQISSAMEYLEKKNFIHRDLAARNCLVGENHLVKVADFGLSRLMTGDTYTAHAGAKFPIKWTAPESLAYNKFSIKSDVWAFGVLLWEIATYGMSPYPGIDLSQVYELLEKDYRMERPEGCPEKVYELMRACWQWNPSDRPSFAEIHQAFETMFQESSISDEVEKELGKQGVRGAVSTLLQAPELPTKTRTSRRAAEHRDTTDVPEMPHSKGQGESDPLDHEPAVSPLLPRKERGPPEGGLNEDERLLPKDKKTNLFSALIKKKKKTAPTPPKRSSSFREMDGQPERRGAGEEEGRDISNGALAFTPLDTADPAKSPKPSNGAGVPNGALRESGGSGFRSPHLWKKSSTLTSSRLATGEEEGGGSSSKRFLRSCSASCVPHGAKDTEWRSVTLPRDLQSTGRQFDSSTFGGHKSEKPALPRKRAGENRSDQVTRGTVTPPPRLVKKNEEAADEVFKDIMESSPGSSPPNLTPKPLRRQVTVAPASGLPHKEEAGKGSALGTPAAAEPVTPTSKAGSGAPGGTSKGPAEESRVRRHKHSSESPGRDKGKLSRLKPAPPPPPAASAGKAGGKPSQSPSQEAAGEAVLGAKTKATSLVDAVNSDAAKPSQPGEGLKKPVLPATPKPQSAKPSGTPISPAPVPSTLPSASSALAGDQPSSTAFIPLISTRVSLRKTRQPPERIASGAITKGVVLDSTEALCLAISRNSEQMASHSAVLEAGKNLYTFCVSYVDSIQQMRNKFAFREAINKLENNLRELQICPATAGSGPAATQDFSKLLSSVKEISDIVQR
Target sequence in this assay (P11274 whole entry, looked up): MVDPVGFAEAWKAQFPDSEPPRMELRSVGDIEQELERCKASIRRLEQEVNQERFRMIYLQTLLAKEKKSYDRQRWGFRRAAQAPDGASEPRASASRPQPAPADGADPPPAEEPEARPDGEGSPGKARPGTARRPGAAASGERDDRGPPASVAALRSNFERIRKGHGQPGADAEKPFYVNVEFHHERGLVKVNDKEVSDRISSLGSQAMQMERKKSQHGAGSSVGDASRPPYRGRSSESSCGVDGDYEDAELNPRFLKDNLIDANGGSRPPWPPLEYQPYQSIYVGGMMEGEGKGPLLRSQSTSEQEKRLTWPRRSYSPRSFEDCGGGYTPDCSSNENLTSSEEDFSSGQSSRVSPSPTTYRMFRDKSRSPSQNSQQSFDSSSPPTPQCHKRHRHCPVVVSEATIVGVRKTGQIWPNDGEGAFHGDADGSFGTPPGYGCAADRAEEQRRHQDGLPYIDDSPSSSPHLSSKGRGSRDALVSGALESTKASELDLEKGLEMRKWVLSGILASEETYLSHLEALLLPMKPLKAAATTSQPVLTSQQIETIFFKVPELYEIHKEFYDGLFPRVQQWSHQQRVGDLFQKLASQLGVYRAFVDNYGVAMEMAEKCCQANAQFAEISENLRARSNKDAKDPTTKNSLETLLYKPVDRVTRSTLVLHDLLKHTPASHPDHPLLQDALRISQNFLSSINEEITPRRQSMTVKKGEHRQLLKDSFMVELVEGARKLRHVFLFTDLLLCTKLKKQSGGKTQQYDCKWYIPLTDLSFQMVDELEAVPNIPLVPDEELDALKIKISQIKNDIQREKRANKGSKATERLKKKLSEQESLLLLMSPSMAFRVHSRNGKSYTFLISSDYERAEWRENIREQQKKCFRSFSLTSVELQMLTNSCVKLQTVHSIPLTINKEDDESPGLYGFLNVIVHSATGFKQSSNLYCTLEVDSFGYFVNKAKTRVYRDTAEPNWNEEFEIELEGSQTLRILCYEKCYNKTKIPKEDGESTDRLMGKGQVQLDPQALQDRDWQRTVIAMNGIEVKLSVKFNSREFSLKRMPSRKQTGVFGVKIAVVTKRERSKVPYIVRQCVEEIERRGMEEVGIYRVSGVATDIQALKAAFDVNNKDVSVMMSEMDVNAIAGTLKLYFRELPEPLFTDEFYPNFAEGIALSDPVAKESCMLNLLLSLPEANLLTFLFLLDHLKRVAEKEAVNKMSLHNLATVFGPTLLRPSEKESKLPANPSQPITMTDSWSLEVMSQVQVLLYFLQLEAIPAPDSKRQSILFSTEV
Target sequence in this assay (Q96SW2 whole entry, looked up): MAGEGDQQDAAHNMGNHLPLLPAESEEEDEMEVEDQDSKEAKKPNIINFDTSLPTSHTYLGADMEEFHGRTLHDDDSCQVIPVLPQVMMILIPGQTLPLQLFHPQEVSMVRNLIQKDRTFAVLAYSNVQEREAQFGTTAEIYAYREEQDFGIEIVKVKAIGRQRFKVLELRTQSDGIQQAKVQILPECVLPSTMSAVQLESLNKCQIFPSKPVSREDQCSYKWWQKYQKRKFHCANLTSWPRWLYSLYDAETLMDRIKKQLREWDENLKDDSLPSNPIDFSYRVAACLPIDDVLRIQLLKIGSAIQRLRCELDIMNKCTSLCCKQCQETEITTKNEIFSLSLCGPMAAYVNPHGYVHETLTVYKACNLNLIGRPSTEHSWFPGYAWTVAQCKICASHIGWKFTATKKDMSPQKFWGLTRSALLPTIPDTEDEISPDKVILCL

[3] = Apparent volume of distribution during terminal state in Wistar rat at 2 mg/kg, iv by LC-MS/MS analysis; assay type: ADME, organism-based; settings: in vivo, read-out: Vz
Procedure, shortened: (§1)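 Single intravenous dose of 2 mg/kg into the femoral vein of female Wistar rats, given as a solution in NMP/PEG200 (1:9, v/v). Plasma was collected by sublingual vein bleeding at 0.083, 0.25, 0.5, 1, 2, 4, 6, 8, 12 and 24 h from one group of rats (n = 3). Samples were extracted and quantified by LC-MS/MS, LOQ 2.5 ng/mL.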

[4] = system: Protein cereblon/Tyrosine-protein kinase ABL1/Breakpoint cluster region protein (Homo sapiens), P00519+P11274+Q96SW2 [F317L]; assay: PROTAC activity at CRBN/BCR-ABL F317L mutant in human K562 cells assessed as degradation by Western blot analysis relative to control; assay type: cell-based
Procedure, shortened: (§2)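 Cells plated at 3 × 10^5 cells/mL and exposed to compounds at the indicated concentrations and times. Cells were then harvested, washed in cold PBS and lysed in 1× SDS buffer with protease inhibitor cocktail. Protein was quantified by detergent-compatible Bradford assay, and BCR-ABL was detected by Western blot with a c-ABL antibody.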

K562 [5] = assay: Antitumor activity against human K562 cells xenografted in NOD-SCID mouse assessed as tumor growth inhibition at 1 mg/kg, ip administered daily 10 days; assay type: functional; settings: 240 h, time 10 day, read-out: TGI
Procedure, shortened: (§3)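 Mice carried K562-Luc xenografts, with 2 × 10^6 cells inoculated per mouse. Dosing began at a mean tumor volume of about 200 mm3. Drug in DMSO/PEG 400/40% hydroxypropyl-(1:3:6, vol/vol) was given ip once daily for 10 consecutive days at 1, 3 or 10 mg/kg. Calipers were used 2-3 times weekly, with V = L × W²/2, and TGI was calculated at day 10.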

[6] = Toxicity in NOD-SCID mouse xenografted with human K562 cells assessed as reduction in body weight at 100 mg/kg, ip measured on day 10; assay type: organism-based; settings: in vivo
[7] = target: T1, Protein cereblon/Tyrosine-protein kinase ABL1/Breakpoint cluster region protein; assay: PROTAC activity at CRBN/Bcr-Abl in human K562 cells assessed as reduction in STAT5 level after 16 hrs by Western blotting analysis; assay type: cell-based
Procedure, shortened: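 K562 cells were plated at 3 × 10^5 cells/mL and treated with graded concentrations for 16 h. Lysates in 1× SDS buffer with protease inhibitors were quantified by Bradford assay. Western blots were probed with antibodies against Stat5, phospho-Stat5 (Tyr694) and […], among others.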
Target sequence in this assay (P00519 whole entry, looked up): as the sequence (P00519 whole entry, looked up) above
Target sequence in this assay (P11274 whole entry, looked up): as the sequence (P11274 whole entry, looked up) above
Target sequence in this assay (Q96SW2 whole entry, looked up): as the sequence (Q96SW2 whole entry, looked up) above

[8] = target: T1, Protein cereblon/Tyrosine-protein kinase ABL1/Breakpoint cluster region protein; assay: PROTAC activity at CRBN/Bcr-Abl in human K562 cells assessed as reduction in C-Abl level at 30 nM preincubated with proteasome inhibitor MG132 for 2 hrs and measured after 8 hrs by Western blotting analysis; assay type: cell-based
Procedure, shortened: (§4)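 K562 cells were pretreated for 2 h with MG132 ([…] as printed) or MLN4924 ([…] as printed), then exposed to degrader at 30 nM for 8 h. Cells were lysed in 1× SDS buffer with protease inhibitors, and protein was quantified by Bradford assay. BCR-ABL and c-ABL were detected by Western blot.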
Target sequence in this assay (P00519 whole entry, looked up): as the sequence (P00519 whole entry, looked up) above
Target sequence in this assay (P11274 whole entry, looked up): as the sequence (P11274 whole entry, looked up) above
Target sequence in this assay (Q96SW2 whole entry, looked up): as the sequence (Q96SW2 whole entry, looked up) above

[9] = system: Protein cereblon/Tyrosine-protein kinase ABL1/Breakpoint cluster region protein (Homo sapiens), P00519+P11274+Q96SW2 [E255V]; assay: PROTAC activity at CRBN/BCR-ABL E255V mutant in human K562 cells assessed as degradation by Western blot analysis relative to control; assay type: cell-based; procedure, shortened: as §2
[10] = target: T1, Protein cereblon/Tyrosine-protein kinase ABL1/Breakpoint cluster region protein; assay: PROTAC activity at CRBN/Bcr-Abl in human K562 cells assessed as reduction in Bcr-Abl level at 30 nM preincubated with proteasome inhibitor MG132 for 2 hrs and measured after 8 hrs by Western blotting analysis; assay type: cell-based; procedure, shortened: as §4
Target sequence in this assay (P00519 whole entry, looked up): as the sequence (P00519 whole entry, looked up) above
Target sequence in this assay (P11274 whole entry, looked up): as the sequence (P11274 whole entry, looked up) above
Target sequence in this assay (Q96SW2 whole entry, looked up): as the sequence (Q96SW2 whole entry, looked up) above

[11] = target: T1, Protein cereblon/Tyrosine-protein kinase ABL1/Breakpoint cluster region protein; assay: PROTAC activity at CRBN/Bcr-Abl in human K562 cells assessed as reduction in C-Abl level at 30 nM preincubated with NEDD8 inhibitor MLN4924 for 2 hrs and measured after 8 hrs by Western blotting analysis; assay type: cell-based; procedure, shortened: as §4
Target sequence in this assay (P00519 whole entry, looked up): as the sequence (P00519 whole entry, looked up) above
Target sequence in this assay (P11274 whole entry, looked up): as the sequence (P11274 whole entry, looked up) above
Target sequence in this assay (Q96SW2 whole entry, looked up): as the sequence (Q96SW2 whole entry, looked up) above

[12] = Clearance in Wistar rat at 2 mg/kg, iv by LC-MS/MS analysis; assay type: ADME, organism-based; settings: in vivo; procedure, shortened: as §1
[13] = Cmax in Wistar rat at 2 mg/kg, iv by LC-MS/MS analysis; assay type: ADME, organism-based; set-up: route intravenous, dose 2 mg/kg; settings: in vivo; procedure, shortened: as §1
K562 [14] = assay: Antitumor activity against human K562 cells xenografted in NOD-SCID mouse assessed as tumor growth inhibition at 3 mg/kg, ip administered daily 10 days; assay type: functional; settings: 240 h, time 10 day, read-out: TGI; procedure, shortened: as §3
[15] = Apparent volume of distribution during steady state in Wistar rat at 2 mg/kg, iv by LC-MS/MS analysis; assay type: ADME, organism-based; settings: in vivo, read-out: Vdss; procedure, shortened: as §1
[16] = target: T1, Protein cereblon/Tyrosine-protein kinase ABL1/Breakpoint cluster region protein; assay: PROTAC activity at CRBN/Bcr-Abl in human K562 cells assessed as reduction in CRLK level after 16 hrs by Western blotting analysis; assay type: cell-based
Target sequence in this assay (P00519 whole entry, looked up): as the sequence (P00519 whole entry, looked up) above
Target sequence in this assay (P11274 whole entry, looked up): as the sequence (P11274 whole entry, looked up) above
Target sequence in this assay (Q96SW2 whole entry, looked up): as the sequence (Q96SW2 whole entry, looked up) above

[17] = target: T1, Protein cereblon/Tyrosine-protein kinase ABL1/Breakpoint cluster region protein; assay: PROTAC activity at CRBN/Bcr-Abl in human K562 cells assessed as degrading activity by Western blotting analysis; assay type: cell-based
[18] = Half life in Wistar rat at 2 mg/kg, iv by LC-MS/MS analysis; assay type: ADME, organism-based; settings: in vivo; procedure, shortened: as §1
[19] = Tmax in Wistar rat at 2 mg/kg, iv by LC-MS/MS analysis; assay type: ADME, organism-based; settings: in vivo; procedure, shortened: as §1
K562 [20] = assay: Antiproliferative activity against human K562 cells assessed as cell growth inhibition measured after 48 hrs by CCK8 assay; assay type: functional, cell-based; settings: K562, 48 h
Procedure, shortened: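 Cells were seeded at 3000-20,000 per well and given 3-fold serial dilutions of compound in medium. After 2 days at 37 °C in 5% CO2, CCK-8 reagent was added for 2-4 h and absorbance was read at 450 nm.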

[21] = MRT (0 to t) in Wistar rat at 2 mg/kg, iv by LC-MS/MS analysis; assay type: ADME, organism-based; settings: in vivo; procedure, shortened: as §1
[22] = target: T1, Protein cereblon/Tyrosine-protein kinase ABL1/Breakpoint cluster region protein; assay: PROTAC activity at CRBN/Bcr-Abl in human K562 cells assessed as reduction in Bcr-Abl level at 30 nM preincubated with NEDD8 inhibitor MLN4924 for 2 hrs and measured after 8 hrs by Western blotting analysis; assay type: cell-based; procedure, shortened: as §4
[23] = system: Protein cereblon/Tyrosine-protein kinase ABL1/Breakpoint cluster region protein (Homo sapiens), P00519+P11274+Q96SW2 [V299L]; assay: PROTAC activity at CRBN/BCR-ABL V299L mutant in human K562 cells assessed as degradation by Western blot analysis relative to control; assay type: cell-based; procedure, shortened: as §2
[24] = target: Protein cereblon/Proto-oncogene tyrosine-protein kinase Src (Homo sapiens) (UniProt P12931+Q96SW2); assay: PROTAC activity at CRBN/Src in human K562 cells assessed as Src degrading activity by Western blotting analysis; assay type: cell-based
K562 [25] = assay: Antitumor activity against human K562 cells xenografted in NOD-SCID mouse assessed as tumor growth inhibition at 10 mg/kg, ip administered daily 10 days; assay type: functional; settings: 240 h, time 10 day, read-out: TGI; procedure, shortened: as §3
[26] = AUC (0 to t) in Wistar rat at 2 mg/kg, iv by LC-MS/MS analysis; assay type: ADME, organism-based; set-up: dose 2 mg/kg; settings: in vivo; procedure, shortened: as §1

Chain of Protein cereblon/Proto-oncogene tyrosine-protein kinase Src (Homo sapiens) (P12931 whole entry, looked up): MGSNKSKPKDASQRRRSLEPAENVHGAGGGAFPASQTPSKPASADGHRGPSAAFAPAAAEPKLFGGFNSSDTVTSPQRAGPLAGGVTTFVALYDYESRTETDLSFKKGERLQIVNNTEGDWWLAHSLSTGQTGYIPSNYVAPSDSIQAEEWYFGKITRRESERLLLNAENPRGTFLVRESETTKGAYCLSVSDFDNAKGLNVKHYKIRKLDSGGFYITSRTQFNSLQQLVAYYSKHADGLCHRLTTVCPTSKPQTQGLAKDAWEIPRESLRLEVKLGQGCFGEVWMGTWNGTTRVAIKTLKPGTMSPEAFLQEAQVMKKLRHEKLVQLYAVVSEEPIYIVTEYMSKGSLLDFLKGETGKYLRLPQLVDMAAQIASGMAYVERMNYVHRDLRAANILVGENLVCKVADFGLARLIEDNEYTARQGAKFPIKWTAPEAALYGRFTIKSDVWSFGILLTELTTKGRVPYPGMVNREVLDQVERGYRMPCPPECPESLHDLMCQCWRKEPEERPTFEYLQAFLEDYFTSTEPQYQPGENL
Chain of Protein cereblon/Proto-oncogene tyrosine-protein kinase Src (Homo sapiens) (Q96SW2 whole entry, looked up): as the sequence (Q96SW2 whole entry, looked up) above

SMILES: Cc1nc(Nc2ncc(C(=O)Nc3c(C)cccc3Cl)s2)cc(N2CCN(CCSc3cccc4c3C(=O)N(C3CCC(=O)NC3=O)C4=O)CC2)n1 (centres undefined)
Activity [1]: inactive
inhibition [2]: Active
Vd [3]: 13 L/kg
Activity [4]: Active
inhibition in vivo at 1 mg/kg (K562 [5]): 78.9%
Activity [6]: Non-Toxic
inhibition [7]: Active
inhibition [8]: Active
Activity [9]: Active
inhibition [10]: Active
inhibition [11]: Active
clearance [12]: 35.7 mL/min/kg
Cmax [13]: 1500 ng/mL
inhibition in vivo at 3 mg/kg (K562 [14]): 93.8%
Vd [15]: 5.23 L/kg
inhibition [16]: Active
DC50 [17]: 0.18 nM
half-life [18]: 4.23 h
Tmax [19]: 4.8 min
IC50 (K562 [20]): 0.49 nM
MRT last [21]: 2 h
inhibition [22]: Active
Activity [23]: Active
Activity [24]: inactive
inhibition in vivo at 10 mg/kg (K562 [25]): 98.8%
AUC(0-t) [26]: 926 ng·h/mL

SMILES: Cc1nc(Nc2ncc(C(=O)Nc3c(C)cccc3Cl)s2)cc(N2CCN(CCCCC(=O)Nc3cccc4c3C(=O)N(C3CCC(=O)NC3=O)C4=O)CC2)n1 (centres undefined)
DC50 [17]: 10.1 nM
IC50 (K562 [20]): 4.6 nM

SMILES: Cc1nc(Nc2ncc(C(=O)Nc3c(C)cccc3Cl)s2)cc(N2CCN(C(=O)CSc3cccc4c3C(=O)N(C3CCC(=O)NC3=O)C4=O)CC2)n1 (centres undefined)
DC50 [17]: 5.6 nM
IC50 (K562 [20]): 3.2 nM

SMILES: Nc1cccc2c1CN(C1CCC(=O)NC1=O)C2=O (centres undefined) [LENALIDOMIDE]
IC50 (K562 [20]): > 10000 nM

SMILES: Cc1nc(Nc2ncc(C(=O)Nc3c(C)cccc3Cl)s2)cc(N2CCN(C(=O)CCOCCOCCOCCNc3cccc4c3C(=O)N(C3CCC(=O)NC3=O)C4=O)CC2)n1 (centres undefined)
DC50 [17]: 18.4 nM
IC50 (K562 [20]): 14.8 nM

SMILES: Cc1nc(Nc2ncc(C(=O)Nc3c(C)cccc3Cl)s2)cc(N2CCN(CCCCCCOCCOCCOCCCCCC(=O)Nc3cccc4c3C(=O)N(C3CCC(=O)NC3=O)C4=O)CC2)n1 (centres undefined)
IC50 (K562 [20]): 4.1 nM

SMILES: Cc1nc(Nc2ncc(C(=O)Nc3c(C)cccc3Cl)s2)cc(N2CCN(C(=O)COc3cccc4c3C(=O)N(C3CCC(=O)NC3=O)C4=O)CC2)n1 (centres undefined)
DC50 [17]: 11.1 nM
IC50 (K562 [20]): 7 nM

Continued by falling IC50 (K562 [20]), values first:

DC50 [17]: 9 nM
IC50 (K562 [20]): 1.47 nM
SMILES: Cc1nc(Nc2ncc(C(=O)Nc3c(C)cccc3Cl)s2)cc(N2CCN(C(=O)CCCCCCNc3cccc4c3C(=O)N(C3CCC(=O)NC3=O)C4=O)CC2)n1 (centres undefined)

DC50 [17]: 10 nM
IC50 (K562 [20]): 1.22 nM
SMILES: Cc1nc(Nc2ncc(C(=O)Nc3c(C)cccc3Cl)s2)cc(N2CCN(C(=O)CNc3cccc4c3C(=O)N(C3CCC(=O)NC3=O)C4=O)CC2)n1 (centres undefined)

DC50 [17]: 125 nM
IC50 (K562 [20]): 1.03 nM
SMILES: Cc1nc(Nc2ncc(C(=O)Nc3c(C)cccc3Cl)s2)cc(N2CCN(C(=O)CCCC(=O)Nc3cccc4c3CN(C3CCC(=O)NC3=O)C4=O)CC2)n1 (centres undefined)

DC50 [17]: 2.7 nM
IC50 (K562 [20]): 0.51 nM
SMILES: Cc1nc(Nc2ncc(C(=O)Nc3c(C)cccc3Cl)s2)cc(N2CCN(CCSc3cccc4c3CN(C3CCC(=O)NC3=O)C4=O)CC2)n1 (centres undefined)

Vd [3]: 4.02 L/kg
clearance [12]: 24.1 mL/min/kg
Cmax [13]: 1450 ng/mL
Vd [15]: 2.78 L/kg
DC50 [17]: 2.7 nM
half-life [18]: 1.93 h
Tmax [19]: 4.8 min
IC50 (K562 [20]): 0.28 nM
MRT last [21]: 1.55 h
AUC(0-t) [26]: 1330 ng·h/mL
SMILES: Cc1nc(Nc2ncc(C(=O)Nc3c(C)cccc3Cl)s2)cc(N2CCN(CCCCNc3cccc4c3C(=O)N(C3CCC(=O)NC3=O)C4=O)CC2)n1 (centres undefined)

Source: ChEMBL document CHEMBL4831495, “Discovery of novel BCR-ABL PROTACs based on the cereblon E3 ligase design, synthesis, and biological evaluation” (Eur J Med Chem, 2021)
